Experimental findings from ChEMBL document CHEMBL5096172, “Tricyclic Triazoles as σ1 Receptor Antagonists for Treating Pain” (J Med Chem, 2021) are described below.

The nature of data set [1]: Clearance in CD-1 mouse at 10 mg/kg, po by HPLC-MS/MS analysis relative to liver blood flow. The data set is classed as ADME, organism-based. The note with it: in vivo. An outline of the steps:
(§1)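 Male Wistar rats (250−300 g, groups of 2) or male CD1 mice (25−30 g, groups of 16) dosed 10 mg/kg orally in 0.5% HPMC or 1 mg/kg iv in saline. Blood taken over time from saphenous vein or by intracardiac puncture into heparin tubes. Plasma spun at 4 °C, stored −80 °C, assayed by HPLC−MS/MS after protein precipitation. Noncompartmental analysis.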

A short description of data set [2]: Clearance in wistar rat at 10 mg/kg, po by HPLC-MS/MS analysis relative to liver blood flow. The data set is classed as ADME, organism-based. The note with it: in vivo. In short, it runs like this:
as §1

Turning to `Cc1cc(OCCN2CCOCC2)nn1-c1ccc2ccccc2c1`, the CL in data set [1] is 65%; in data set [2] it was 109%.
